Source: ChEMBL document CHEMBL1148817, “Synthesis and radioligand binding studies of bis-isoquinolinium derivatives as small conductance Ca(2+)-activated K(+) channel blockers” (J Med Chem, 2007)

Columns and labels:
[1] = target: T1, Small conductance calcium-activated potassium channel (Rattus norvegicus, UniProt P70604+P70606+P70605); experiment: Blockade of SK channel in Wistar rat brain assessed as inhibition of apamin-sensitive after-hyperpolarisation
How it was run: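 Apamin-sensitive AHP area (mV s) measured as percent reduction, normalized to block by 300 nM apamin; four sweeps averaged. IC50 from Hill equation fit; mean ± SD, n = 3.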

[2] = target: T1, Small conductance calcium-activated potassium channel; experiment: Displacement of [125I]apamin from SK channel in Wistar rat cortex
How it was run: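 Rat cortex synaptosomes (0.2 mg protein/mL) incubated 1 h at 0 °C with 10 pM 125I-apamin and eight drug concentrations (10-4.5 to 10^-8 M) in 10 mM Tris-HCl pH 7.5, 5.4 mM KCl, 0.1% BSA. Nonspecific binding defined with 0.1 µM unlabeled apamin. Filtration on PEI-coated GF/C filters, scintillation counting, curve fitting.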

[3] = target: Small conductance calcium-activated potassium channel (Rattus norvegicus) (UniProt P70604+P70606+P70605); experiment: Displacement of [125I]apamin from SK channel in Wistar rat cortex at 10 uM

Row | SMILES | IC50 [1] [nM] | Ki [2] [nM] | Activity [3] [%]
1 | COc1cc2cc[n+](C)c(CCCCc3c4c(OC)c(OC)c(OC)cc4cc[n+]3C)c2c(OC)c1OC.[I-].[I-] | 4400 | 42 | > 58
2 | COc1cc2cc[n+](C)c(CCCc3c4c(OC)c(OC)c(OC)cc4cc[n+]3C)c2c(OC)c1OC.[I-].[I-] | – | 90 | > 58
3 | C[n+]1ccc2ccccc2c1CCCCc1c2ccccc2cc[n+]1C.[I-].[I-] | – | 1962 | > 58
4 | COc1cc2cc[n+](C)c(CCCCc3c4cc(OC)c(OC)cc4cc[n+]3C)c2cc1OC.[I-].[I-] | – | 164 | > 58
5 | COc1cc2cc[n+](C)c(Cc3ccc(Cc4c5cc(OC)c(OC)cc5cc[n+]4C)cc3)c2cc1OC.[I-].[I-] | – | 163 | > 58
6 | COc1cc2cc[n+](C)c(Cc3ccccc3Cc3c4c(OC)c(OC)c(OC)cc4cc[n+]3C)c2c(OC)c1OC.[I-].[I-] | 4100 | 35 | > 58
7 | C[n+]1ccc2ccccc2c1Cc1cccc(Cc2c3ccccc3cc[n+]2C)c1.[I-].[I-] | – | 132 | > 58
8 | Cc1cc(N)c2ccccc2[n+]1CCCCCCCCCC[n+]1c(C)cc(N)c2ccccc21.[Cl-].[Cl-] [DEQUALINIUM CHLORIDE] | – | 221 | > 58
9 | COc1cc2cc[n+](C)c(Cc3ccc(Cc4c5c(OC)c(OC)c(OC)cc5cc[n+]4C)cc3)c2c(OC)c1OC.[I-].[I-] | – | 280 | > 58
10 | COc1ccc(C[C@H]2c3cc(OC)c(OC)cc3CC[N+]2(C)C)cc1OC.[I-] [LAUDANOSINE METHIODIDE] | 15000 | – | > 58
11 | C[n+]1ccc2ccccc2c1CCCCCc1c2ccccc2cc[n+]1C.[I-].[I-] | – | 1465 | > 58

Further lines, results first:

Row | IC50 [1] [nM] | Ki [2] [nM] | Activity [3] [%] | SMILES
12 | – | 150 | > 58 | COc1cc2cc[n+](C)c(CCCCCc3c4cc(OC)c(OC)cc4cc[n+]3C)c2cc1OC.[I-].[I-]
13 | 2400 | 23 | > 58 | COc1cc2cc[n+](C)c(Cc3cccc(Cc4c5c(OC)c(OC)c(OC)cc5cc[n+]4C)c3)c2c(OC)c1OC.[I-].[I-]
14 | – | 1687 | > 58 | C[n+]1ccc2ccccc2c1CCCc1c2ccccc2cc[n+]1C.[I-].[I-]
15 | 3800 | 33 | > 58 | COc1cc2cc[n+](C)c(Cc3ccccc3Cc3c4cc(OC)c(OC)cc4cc[n+]3C)c2cc1OC.[I-].[I-]
16 | – | 106 | > 58 | COc1cc2cc[n+](C)c(Cc3cccc(Cc4c5cc(OC)c(OC)cc5cc[n+]4C)c3)c2cc1OC.[I-].[I-]
17 | – | 196 | > 58 | COc1cc2cc[n+](C)c(CCCc3c4cc(OC)c(OC)cc4cc[n+]3C)c2cc1OC.[I-].[I-]
18 | – | 438 | > 58 | C[n+]1ccc2ccccc2c1Cc1ccccc1Cc1c2ccccc2cc[n+]1C.[I-].[I-]
19 | – | 1103 | > 58 | C[n+]1ccc2ccccc2c1Cc1ccc(Cc2c3ccccc3cc[n+]2C)cc1.[I-].[I-]
